Experimental data taken from ChEMBL document CHEMBL1166008, “A new class of potential anti-tuberculosis agents: Synthesis and preliminary evaluation of novel acrylic acid ethyl ester derivatives” (Bioorg Med Chem, 2010).
Values after ≈ are worked out from the molar mass of the structure shown.

Columns and labels:
[1] = tested on: Mycolicibacterium smegmatis; experiment: Antimycobacterial activity against Mycobacterium smegmatis after 48 hrs by microtiter plate method; type: functional
How it was run: (§1)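 Broth microdilution MIC in Middlebrook 7H9 broth with 10% OADC. Mycobacterial cultures grown statically seven days in the same medium at 35 °C. Plates incubated 48 h at 35 °C and scored growth/no growth. Rifampin positive control.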

Staphylococcus aureus = experiment: Antibacterial activity against Staphylococcus aureus ATCC 29213 after 18 to 24 hrs by microtiter plate method; type: functional
How it was run: (§2)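 Broth microdilution MIC in cation-adjusted Mueller–Hinton broth. Cultures grown statically overnight on tryptic soy agar at 35 °C. Plates incubated 18–24 h at 35 °C and scored growth/no growth. Tetracycline control included.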

Bacillus cereus = experiment: Antibacterial activity against Bacillus cereus after 18 to 24 hrs by microtiter plate method; type: functional; how it was run: as §2
Escherichia coli = experiment: Antibacterial activity against Escherichia coli ATCC 25922 after 18 to 24 hrs by microtiter plate method; type: functional; how it was run: as §2
[2] = tested on: Mycobacterium tuberculosis; experiment: Antimycobacterial activity against Mycobacterium tuberculosis H37Rv after 48 hrs by green fluorescent protein-based assay; type: functional
How it was run: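 M. tuberculosis H37Rv carrying high-copy pHIGH22 plasmid expressing GFP. Killing read as loss of GFP fluorescence. Isoniazid and rifampin positive controls.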

[3] = tested on: Mycolicibacterium fortuitum; experiment: Antimycobacterial activity against Mycobacterium fortuitum after 48 hrs by microtiter plate method; type: functional; how it was run: as §1
Mycobacterium kansasii = experiment: Antimycobacterial activity against Mycobacterium kansasii after 48 hrs by microtiter plate method; type: functional; how it was run: as §1
Mycobacteroides chelonae = experiment: Antimycobacterial activity against Mycobacterium chelonae after 48 hrs by microtiter plate method; type: functional; how it was run: as §1
Mycobacterium avium = experiment: Antimycobacterial activity against Mycobacterium avium after 48 hrs by microtiter plate method; type: functional; how it was run: as §1
[4] = tested on: Mycobacterium intracellulare; experiment: Antimycobacterial activity against Mycobacterium intracellular after 48 hrs by microtiter plate method; type: functional; how it was run: as §1
J774.A1 = experiment: Cytotoxicity against mouse J774A1 cells after 24 hrs by trypan blue exclusion assay; type: cell-based; conditions: J774.A1, 24 h
How it was run: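 Murine J774A.1 monocytes seeded at 1 × 10^6/well in RPMI 1640. Next day, twofold dilutions of drug in PBS added. Following day, trypan blue added for 10 min, then dead (blue) and live cells counted in three fields per well. IC50 taken as concentration giving 50% dead cells.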

Compound	MIC [1] [µg/mL]	MIC (Staphylococcus aureus) [µg/mL]	MIC (Bacillus cereus) [µg/mL]	MIC (Escherichia coli) [µg/mL]	MIC [2] [µg/mL]	MIC [3] [µg/mL]	MIC (Mycobacterium kansasii) [µg/mL]	MIC (Mycobacteroides chelonae) [µg/mL]	MIC (Mycobacterium avium) [µg/mL]	MIC [4] [µg/mL]	IC50 (J774.A1) [µg/mL]
CCOC(=O)/C=C\Oc1ccc2ccccc2c1	128 (≈ 528 µM)	> 128	> 128	> 128							
CCOC(=O)/C=C\Sc1cccs1	128 (≈ 597 µM)	> 128	> 128	> 128							
CCOC(=O)/C=C\Sc1ccccc1C(C)C	> 128	> 128	> 128	> 128							
CCOC(=O)/C=C\n1ccnc1	> 128	> 128	> 128	> 128							
CCOC(=O)/C=C\Oc1cccc([N+](=O)[O-])c1	64 (≈ 270 µM)	64 (≈ 270 µM)	> 128	> 128							
CCOC(=O)/C=C\SC1CCCCC1	> 128	> 128	> 128	> 128							
CCOC(=O)/C=C\Oc1ccc(C(C)(C)C)cc1	128 (≈ 515 µM)	> 128	> 128	> 128							
NNC(=O)c1ccncc1 [ISONIAZID]					0.25 (≈ 1.82 µM)						
CCOC(=O)/C=C\Sc1cccc2ccccc12	128 (≈ 495 µM)	> 128	> 128	> 128							
CCOC(=O)/C=C\n1nnc2ccccc21	> 128	> 128	> 128	> 128							
CCOC(=O)/C=C\n1cccn1	> 128	> 128	> 128	> 128							
CCOC(=O)/C=C\n1ccc2ccccc21	> 128	> 128	> 128	> 128							
CCOC(=O)/C=C\Sc1ccccn1	128 (≈ 612 µM)	> 128	> 128	> 128							
CCOC(=O)/C=C\Oc1nc2ccccc2s1	128 (≈ 513 µM)	> 128	> 128	> 128							
CCOC(=O)/C=C\Sc1ccccc1C(=O)OC	64 (≈ 240 µM)	> 128	> 128	> 128							
CCOC(=O)/C=C\Oc1ccc(C(N)=O)cc1	> 128	> 128	> 128	> 128							
CO[C@H]1/C=C/O[C@@]2(C)Oc3c(C)c(O)c4c(O)c(c(/C=N/N5CCN(C)CC5)c(O)c4c3C2=O)NC(=O)/C(C)=C\C=C\[C@H](C)[C@H](O)[C@@H](C)[C@@H](O)[C@@H](C)[C@H](OC(C)=O)[C@@H]1C [RIFAMPIN]	64 (≈ 77.8 µM)				< 0.03						

Compound	MIC [1] [µg/mL]	MIC (Staphylococcus aureus) [µg/mL]	MIC (Bacillus cereus) [µg/mL]	MIC (Escherichia coli) [µg/mL]	MIC [2] [µg/mL]	MIC [3] [µg/mL]	MIC (Mycobacterium kansasii) [µg/mL]	MIC (Mycobacteroides chelonae) [µg/mL]	MIC (Mycobacterium avium) [µg/mL]	MIC [4] [µg/mL]	IC50 (J774.A1) [µg/mL]
CCOC(=O)/C=C\Oc1ccccc1C	> 128	> 128	> 128	> 128							
CCOC(=O)/C=C\Oc1ccc(F)cc1	> 128	> 128	> 128	> 128							
CCOC(=O)/C=C\Oc1cccnc1	> 128	> 128	> 128	> 128							
CCOC(=O)/C=C\Oc1ccccc1C(=O)OC	> 128	> 128	> 128	> 128							
CCOC(=O)/C=C\Sc1ccc(O)cc1	64 (≈ 285 µM)	128 (≈ 571 µM)	128 (≈ 571 µM)	> 128							
CCOC(=O)/C=C\Oc1cccc(F)c1	> 128	> 128	> 128	> 128							
CCOC(=O)/C=C\Sc1ccc2ccccc2c1	64 (≈ 248 µM)	128 (≈ 495 µM)	> 128	> 128							
CCOC(=O)/C=C\Sc1ccc(C(C)(C)C)cc1	16 (≈ 60.5 µM)	> 128	> 128	> 128	25 (≈ 94.6 µM)	4 (≈ 15.1 µM)	16 (≈ 60.5 µM)	8 (≈ 30.3 µM)	64 (≈ 242 µM)	128 (≈ 484 µM)	150 (≈ 567 µM)
CCOC(=O)/C=C\Sc1ncccn1	64 (≈ 304 µM)	> 128	> 128	> 128							
CCOC(=O)/C=C\Oc1cccc2ccccc12	64 (≈ 264 µM)	> 128	> 128	> 128							
CCOC(=O)/C=C\Oc1cc(OC)cc(OC)c1	128 (≈ 507 µM)	> 128	> 128	> 128							
CCOC(=O)/C=C\Oc1ccccc1C(C)C	> 128	> 128	> 128	> 128							
CCOC(=O)/C=C\n1ncc2ccccc21	> 128	> 128	> 128	> 128							
CCOC(=O)/C=C\n1nnnc1SC	128 (≈ 597 µM)	> 128	> 128	> 128							
CCOC(=O)/C=C\Oc1ccsc1C(=O)OC	> 128	> 128	> 128	> 128							
CCOC(=O)/C=C\Sc1nc2ccccc2s1	32 (≈ 121 µM)	> 128	> 128	> 128	25 (≈ 94.2 µM)	16 (≈ 60.3 µM)	8 (≈ 30.1 µM)	8 (≈ 30.1 µM)	64 (≈ 241 µM)	16 (≈ 60.3 µM)	200 (≈ 754 µM)
N#Cc1cccc(/C=C/SC2=NCCS2)c1 [PHENOTHIOSTYRENE]	64 (≈ 260 µM)	> 128	> 128	> 128							
